Source: ChEMBL document CHEMBL4184148 (Bioorg Med Chem Lett, 2017)

Legend:
[1] = target: T1, Aurora kinase A (Homo sapiens, UniProt O14965); experiment: Inhibition of recombinant full length His-tagged human Aurora A expressed in baculovirus expression system by Z'LYTE assay
T1 sequence (O14965 whole entry): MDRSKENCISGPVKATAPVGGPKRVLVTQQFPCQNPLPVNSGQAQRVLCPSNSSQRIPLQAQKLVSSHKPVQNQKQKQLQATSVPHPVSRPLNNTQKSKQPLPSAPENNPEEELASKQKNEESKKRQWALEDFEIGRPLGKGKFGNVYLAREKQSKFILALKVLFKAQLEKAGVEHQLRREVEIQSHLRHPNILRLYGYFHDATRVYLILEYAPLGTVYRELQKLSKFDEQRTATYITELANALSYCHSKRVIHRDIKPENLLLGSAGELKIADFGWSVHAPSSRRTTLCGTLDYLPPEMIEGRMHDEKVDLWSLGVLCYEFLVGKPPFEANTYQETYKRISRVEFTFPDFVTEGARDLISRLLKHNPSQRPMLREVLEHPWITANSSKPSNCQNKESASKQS
Method in brief: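 Z'LYTE biochemical kinase assay with ATP at the Km for each kinase. IC50 determined from the assay and reported ± standard error.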

[2] = system: Mast/stem cell growth factor receptor Kit (Homo sapiens), P10721 [D816V]; experiment: Binding affinity to human partial length KIT D816V mutant (I571 to D952 residues) expressed in Escherichia coli BL21 at 1 uM by Kinomescan method relative to control
[3] = target: Cyclin-dependent kinase-like 3 (Homo sapiens) (UniProt Q8IVW4); experiment: Binding affinity to wild-type human partial length CDKL3 (M1 to D327 residues) expressed in Escherichia coli BL21 at 1 uM by Kinomescan method relative to control
[4] = target: Mitogen-activated protein kinase 11 (Homo sapiens) (UniProt Q15759); experiment: Binding affinity to wild-type human full length p38-beta (M1 to Q364 residues) expressed in Escherichia coli BL21 at 1 uM by Kinomescan method relative to control
Method in brief: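 Kinome-wide competition binding panel run by an outside provider, with each compound tested at a single concentration. Activity is read against the kinase panel.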

[5] = target: Serine/threonine-protein kinase ICK (Homo sapiens) (UniProt Q9UPZ9); experiment: Binding affinity to wild-type human partial length ICK (M1 to P314 residues) expressed in HEK293 cells at 1 uM by Kinomescan method relative to control; type: cell-based
[6] = target: MAP kinase-activated protein kinase 2 (Homo sapiens) (UniProt P49137); experiment: Binding affinity to wild-type human partial length MAPKAPK2 (V48 to D345 residues) expressed in Escherichia coli BL21 at 1 uM by Kinomescan method relative to control
[7] = target: Tyrosine-protein kinase JAK3 (Homo sapiens) (UniProt P52333); experiment: Binding affinity to wild-type human partial length JAK3 JH1 catalytic domain (I781 to S1124 residues) expressed in HEK293 cells at 1 uM by Kinomescan method relative to control; type: cell-based
[8] = target: Serine/threonine-protein kinase PAK 2 (Homo sapiens) (UniProt Q13177); experiment: Binding affinity to wild-type human partial length PAK2 (P151 to R525 residues) expressed in Escherichia coli BL21 at 1 uM by Kinomescan method relative to control
[9] = target: Aurora kinase C (Homo sapiens) (UniProt Q9UQB9); experiment: Binding affinity to wild-type human full length AURKC (M1 to S275 residues) expressed in Escherichia coli BL21 at 1 uM by Kinomescan method relative to control
[10] = target: Fibroblast growth factor receptor 4 (Homo sapiens) (UniProt P22455); experiment: Binding affinity to wild-type human partial length FGFR4 (G402 to E713 residues) expressed in Escherichia coli BL21 at 1 uM by Kinomescan method relative to control
[11] = target: Serine/threonine-protein kinase D1 (Homo sapiens) (UniProt Q15139); experiment: Binding affinity to wild-type human partial length PRKD1 (G551 to E870 residues) expressed in Escherichia coli BL21 at 1 uM by Kinomescan method relative to control
[12] = target: Phosphatidylinositol 3-kinase catalytic subunit type 3 (Homo sapiens) (UniProt Q8NEB9); experiment: Binding affinity to wild-type human partial length VPS34 (S282 to H879 residues) expressed in HEK293 cells at 1 uM by Kinomescan method relative to control; type: cell-based
[13] = system: Receptor-type tyrosine-protein kinase FLT3 (Homo sapiens), P36888 [UNDEFINED MUTATION]; experiment: Binding affinity to human partial length FLT3 ITD/D835V double mutant expressed in Escherichia coli BL21 at 1 uM by Kinomescan method relative to control
[14] = system: Mast/stem cell growth factor receptor Kit (Homo sapiens), P10721 [L576P]; experiment: Binding affinity to human partial length KIT L576P mutant (Y545 to D952 residues) expressed in Escherichia coli BL21 at 1 uM by Kinomescan method relative to control
[15] = target: Calcium/calmodulin-dependent protein kinase type II subunit gamma (Homo sapiens) (UniProt Q13555); experiment: Binding affinity to wild-type human partial length CAMK2G (R9 to A303 residues) expressed in Escherichia coli BL21 at 1 uM by Kinomescan method relative to control
[16] = target: Serine/threonine-protein kinase PLK2 (Homo sapiens) (UniProt Q9NYY3); experiment: Binding affinity to wild-type human partial length PLK2 (H58 to F354 residues) expressed in HEK293 cells at 1 uM by Kinomescan method relative to control; type: cell-based
[17] = target: Receptor-interacting serine/threonine-protein kinase 2 (Homo sapiens) (UniProt O43353); experiment: Binding affinity to wild-type human partial length RIPK2 (M1 to K310 residues) expressed in Escherichia coli BL21 at 1 uM by Kinomescan method relative to control
[18] = target: Serine/threonine-protein kinase STK11 (Homo sapiens) (UniProt Q15831); experiment: Binding affinity to wild-type human full length LKB1 (M1 to Q433 residues) expressed in Escherichia coli BL21 at 1 uM by Kinomescan method relative to control
Method in brief: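 Run as one kinome-wide competition binding panel with each compound at a single fixed concentration. Results were plotted as a kinome-wide selectivity map.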

[19] = target: Dual specificity mitogen-activated protein kinase kinase 4 (Homo sapiens) (UniProt P45985); experiment: Binding affinity to wild-type human partial length MEK4 (S84 to D399 residues) expressed in HEK293 cells at 1 uM by Kinomescan method relative to control; type: cell-based
[20] = system: Tyrosine-protein kinase ABL1 (Homo sapiens), P00519 [M351T]; experiment: Binding affinity to human phosphorylated ABL1 M351T mutant (S229 to K512 residues) expressed in HEK293 cells at 1 uM by Kinomescan method relative to control; type: cell-based
[21] = target: Peripheral plasma membrane protein CASK (Homo sapiens) (UniProt O14936); experiment: Binding affinity to wild-type human partial length CASK (M1 to H315 residues) expressed in HEK293 cells at 1 uM by Kinomescan method relative to control; type: cell-based
[22] = target: Calcium/calmodulin-dependent protein kinase type II subunit alpha (Homo sapiens) (UniProt Q9UQM7); experiment: Binding affinity to wild-type human partial length CAMK2A (M1 to K328 residues) expressed in Escherichia coli BL21 at 1 uM by Kinomescan method relative to control
Chain of Calcium/calmodulin-dependent protein kinase type II subunit alpha (Homo sapiens) (Q9UQM7 whole entry, the tested form may be a part): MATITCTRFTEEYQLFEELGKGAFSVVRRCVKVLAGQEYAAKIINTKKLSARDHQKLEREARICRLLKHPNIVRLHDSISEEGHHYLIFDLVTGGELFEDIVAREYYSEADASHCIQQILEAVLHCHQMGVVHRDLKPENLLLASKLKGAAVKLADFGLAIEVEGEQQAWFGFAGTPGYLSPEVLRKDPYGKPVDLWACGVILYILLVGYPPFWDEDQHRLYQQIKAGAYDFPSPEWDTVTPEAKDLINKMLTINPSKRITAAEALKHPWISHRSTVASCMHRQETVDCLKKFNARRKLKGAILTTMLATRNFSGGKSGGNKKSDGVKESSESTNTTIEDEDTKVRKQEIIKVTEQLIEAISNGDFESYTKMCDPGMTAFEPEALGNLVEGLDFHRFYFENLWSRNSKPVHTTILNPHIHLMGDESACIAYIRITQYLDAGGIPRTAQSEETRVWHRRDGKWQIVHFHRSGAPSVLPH

Chain of Fibroblast growth factor receptor 4 (Homo sapiens) (P22455 22-802 limits assumed): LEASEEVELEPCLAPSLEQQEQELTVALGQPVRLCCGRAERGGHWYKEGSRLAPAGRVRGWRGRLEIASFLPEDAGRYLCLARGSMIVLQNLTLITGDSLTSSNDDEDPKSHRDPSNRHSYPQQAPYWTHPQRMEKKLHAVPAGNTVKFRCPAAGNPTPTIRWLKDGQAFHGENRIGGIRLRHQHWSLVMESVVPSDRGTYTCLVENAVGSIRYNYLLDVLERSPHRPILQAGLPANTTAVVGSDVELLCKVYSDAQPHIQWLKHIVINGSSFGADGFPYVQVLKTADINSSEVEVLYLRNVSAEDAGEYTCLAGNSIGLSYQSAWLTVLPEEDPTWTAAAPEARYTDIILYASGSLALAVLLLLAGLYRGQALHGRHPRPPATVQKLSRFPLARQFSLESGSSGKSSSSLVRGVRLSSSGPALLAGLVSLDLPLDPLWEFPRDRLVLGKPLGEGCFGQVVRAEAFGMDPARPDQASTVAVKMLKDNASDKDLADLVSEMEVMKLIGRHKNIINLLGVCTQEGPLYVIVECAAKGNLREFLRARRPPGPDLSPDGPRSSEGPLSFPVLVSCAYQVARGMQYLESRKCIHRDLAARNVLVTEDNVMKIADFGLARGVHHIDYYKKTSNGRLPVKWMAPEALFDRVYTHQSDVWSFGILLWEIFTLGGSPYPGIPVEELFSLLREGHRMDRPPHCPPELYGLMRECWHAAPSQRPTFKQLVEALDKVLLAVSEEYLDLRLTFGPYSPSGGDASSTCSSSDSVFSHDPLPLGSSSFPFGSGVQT
Chain of Aurora kinase C (Homo sapiens) (Q9UQB9 whole entry, the tested form may be a part): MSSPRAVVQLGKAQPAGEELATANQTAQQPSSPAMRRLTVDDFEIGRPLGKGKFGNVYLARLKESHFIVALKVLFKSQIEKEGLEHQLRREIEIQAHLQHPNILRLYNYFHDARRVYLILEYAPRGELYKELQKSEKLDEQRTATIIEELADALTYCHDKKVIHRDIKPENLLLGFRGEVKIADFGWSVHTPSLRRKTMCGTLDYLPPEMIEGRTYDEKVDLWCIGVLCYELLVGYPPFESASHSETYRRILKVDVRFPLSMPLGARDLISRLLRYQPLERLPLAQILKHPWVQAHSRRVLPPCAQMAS
Chain of Serine/threonine-protein kinase D1 (Homo sapiens) (Q15139 whole entry, the tested form may be a part): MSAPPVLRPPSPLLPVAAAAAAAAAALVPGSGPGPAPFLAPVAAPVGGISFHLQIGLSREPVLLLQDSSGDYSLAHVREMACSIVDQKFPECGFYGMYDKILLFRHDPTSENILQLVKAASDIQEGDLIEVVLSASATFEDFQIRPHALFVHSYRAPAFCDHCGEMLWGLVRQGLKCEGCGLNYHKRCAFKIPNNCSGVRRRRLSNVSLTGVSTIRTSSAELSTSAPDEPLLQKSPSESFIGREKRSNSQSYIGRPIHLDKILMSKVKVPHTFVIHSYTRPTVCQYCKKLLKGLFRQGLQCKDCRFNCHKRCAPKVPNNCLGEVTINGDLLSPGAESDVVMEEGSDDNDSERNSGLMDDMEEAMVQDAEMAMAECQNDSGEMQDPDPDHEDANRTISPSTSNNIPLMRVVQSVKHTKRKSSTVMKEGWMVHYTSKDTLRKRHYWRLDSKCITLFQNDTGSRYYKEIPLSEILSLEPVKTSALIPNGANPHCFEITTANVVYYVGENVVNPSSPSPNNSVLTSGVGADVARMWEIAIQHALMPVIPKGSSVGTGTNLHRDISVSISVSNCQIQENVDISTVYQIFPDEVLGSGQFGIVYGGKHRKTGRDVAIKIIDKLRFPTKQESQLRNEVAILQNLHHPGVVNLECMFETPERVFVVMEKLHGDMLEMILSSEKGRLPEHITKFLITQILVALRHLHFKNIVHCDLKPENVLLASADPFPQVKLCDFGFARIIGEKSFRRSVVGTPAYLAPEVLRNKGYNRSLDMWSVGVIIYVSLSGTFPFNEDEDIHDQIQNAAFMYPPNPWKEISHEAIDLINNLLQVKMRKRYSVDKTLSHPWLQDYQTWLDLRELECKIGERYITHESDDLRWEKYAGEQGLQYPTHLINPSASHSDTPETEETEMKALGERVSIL
Chain of Mast/stem cell growth factor receptor Kit (Homo sapiens), P10721 [D816V] (P10721 whole entry D816V, the tested form may be a part): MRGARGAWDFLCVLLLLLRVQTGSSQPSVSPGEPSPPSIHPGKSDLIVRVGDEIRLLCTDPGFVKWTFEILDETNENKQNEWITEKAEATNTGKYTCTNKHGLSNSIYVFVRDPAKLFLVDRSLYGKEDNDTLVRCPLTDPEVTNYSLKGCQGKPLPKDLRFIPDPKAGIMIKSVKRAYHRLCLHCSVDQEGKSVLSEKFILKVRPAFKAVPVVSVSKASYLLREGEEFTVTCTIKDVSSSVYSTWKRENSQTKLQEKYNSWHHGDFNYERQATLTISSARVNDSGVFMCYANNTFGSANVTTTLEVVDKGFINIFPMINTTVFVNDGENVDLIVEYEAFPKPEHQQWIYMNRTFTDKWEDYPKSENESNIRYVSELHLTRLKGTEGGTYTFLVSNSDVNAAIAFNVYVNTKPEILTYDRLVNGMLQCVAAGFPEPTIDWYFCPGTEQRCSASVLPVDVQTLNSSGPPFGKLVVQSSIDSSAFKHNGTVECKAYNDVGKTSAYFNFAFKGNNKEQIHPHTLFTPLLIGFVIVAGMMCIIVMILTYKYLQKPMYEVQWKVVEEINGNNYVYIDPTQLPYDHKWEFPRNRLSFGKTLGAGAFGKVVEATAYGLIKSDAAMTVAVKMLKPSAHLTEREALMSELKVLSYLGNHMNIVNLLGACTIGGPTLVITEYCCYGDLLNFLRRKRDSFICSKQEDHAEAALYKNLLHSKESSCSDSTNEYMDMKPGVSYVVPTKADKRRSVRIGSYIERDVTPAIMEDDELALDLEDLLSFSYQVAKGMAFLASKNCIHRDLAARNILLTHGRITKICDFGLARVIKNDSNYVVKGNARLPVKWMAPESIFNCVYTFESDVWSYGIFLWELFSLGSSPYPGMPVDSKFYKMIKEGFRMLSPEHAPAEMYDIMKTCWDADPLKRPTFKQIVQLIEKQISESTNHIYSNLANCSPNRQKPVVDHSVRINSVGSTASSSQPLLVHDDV
Chain of Calcium/calmodulin-dependent protein kinase type II subunit gamma (Homo sapiens) (Q13555 whole entry, the tested form may be a part): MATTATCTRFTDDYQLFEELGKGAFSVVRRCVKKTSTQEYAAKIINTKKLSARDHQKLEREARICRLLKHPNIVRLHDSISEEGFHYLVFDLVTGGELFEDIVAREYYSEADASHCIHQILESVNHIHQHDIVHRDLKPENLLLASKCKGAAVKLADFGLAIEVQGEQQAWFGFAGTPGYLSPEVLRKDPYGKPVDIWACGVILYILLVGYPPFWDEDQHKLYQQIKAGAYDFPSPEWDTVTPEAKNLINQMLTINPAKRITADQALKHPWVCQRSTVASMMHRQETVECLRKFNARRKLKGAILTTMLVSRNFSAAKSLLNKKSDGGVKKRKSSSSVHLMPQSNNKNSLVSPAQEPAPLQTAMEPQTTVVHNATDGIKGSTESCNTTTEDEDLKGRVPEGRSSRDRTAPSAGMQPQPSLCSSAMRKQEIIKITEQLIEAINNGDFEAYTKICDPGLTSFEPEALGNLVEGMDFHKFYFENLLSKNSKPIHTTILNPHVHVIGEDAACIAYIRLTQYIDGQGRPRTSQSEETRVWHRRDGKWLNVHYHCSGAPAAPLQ
Chain of Cyclin-dependent kinase-like 3 (Homo sapiens) (Q8IVW4 whole entry, looked up, the tested form may be a part): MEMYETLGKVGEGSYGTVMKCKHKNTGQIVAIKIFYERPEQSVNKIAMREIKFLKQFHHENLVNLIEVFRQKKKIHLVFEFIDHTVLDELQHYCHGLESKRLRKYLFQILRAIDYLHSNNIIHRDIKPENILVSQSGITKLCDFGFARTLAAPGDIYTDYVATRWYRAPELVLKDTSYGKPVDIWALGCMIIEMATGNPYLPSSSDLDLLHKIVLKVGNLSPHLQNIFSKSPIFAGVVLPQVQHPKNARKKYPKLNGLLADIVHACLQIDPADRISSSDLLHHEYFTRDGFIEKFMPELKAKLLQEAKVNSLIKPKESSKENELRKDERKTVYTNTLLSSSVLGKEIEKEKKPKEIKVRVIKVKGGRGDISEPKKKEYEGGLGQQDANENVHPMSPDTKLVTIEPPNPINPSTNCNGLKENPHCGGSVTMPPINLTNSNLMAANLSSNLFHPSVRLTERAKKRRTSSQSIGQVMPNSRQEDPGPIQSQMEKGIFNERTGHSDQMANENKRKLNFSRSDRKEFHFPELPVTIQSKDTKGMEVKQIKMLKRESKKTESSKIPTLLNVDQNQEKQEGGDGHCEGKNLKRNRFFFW
Chain of Serine/threonine-protein kinase STK11 (Homo sapiens) (Q15831 whole entry, the tested form may be a part): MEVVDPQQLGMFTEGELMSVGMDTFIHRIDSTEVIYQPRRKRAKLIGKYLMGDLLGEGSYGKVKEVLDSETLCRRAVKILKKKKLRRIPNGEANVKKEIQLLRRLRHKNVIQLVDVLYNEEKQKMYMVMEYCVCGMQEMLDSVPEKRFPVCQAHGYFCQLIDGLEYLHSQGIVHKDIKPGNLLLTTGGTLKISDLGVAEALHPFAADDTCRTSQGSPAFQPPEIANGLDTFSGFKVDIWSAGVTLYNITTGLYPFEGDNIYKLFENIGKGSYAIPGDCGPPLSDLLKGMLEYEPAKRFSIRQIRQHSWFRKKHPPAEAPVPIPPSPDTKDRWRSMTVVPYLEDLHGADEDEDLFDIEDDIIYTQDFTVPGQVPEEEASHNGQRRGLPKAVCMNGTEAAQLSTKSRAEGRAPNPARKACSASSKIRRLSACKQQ

| SMILES | IC50 [1] | Activity [2] | Activity [3] | Activity [4] | Activity [5] | Activity [6] | Activity [7] | Activity [8] | Activity [9] | Activity [10] | Activity [11] | Activity [12] | Activity [13] | Activity [14] | Activity [15] | Activity [16] | Activity [17] | Activity [18] | Activity [19] | Activity [20] | other results |
| --- | --- | --- | --- | --- | --- | --- | --- | --- | --- | --- | --- | --- | --- | --- | --- | --- | --- | --- | --- | --- | --- |
| CCC(=O)Nc1ccc(C(=O)Nc2ccc(Nc3ncc4c(n3)N(C)c3ccc(C)cc3C(=O)N4C)cc2)cc1 | 52 nM | 91% | 95% | 100% | 97% | 100% | 100% | 99% | 1.3% | 97% | 97% | 100% | 100% | 71% | 97% | 74% | 98% | 94% | 88% | 100% | Activity [21]: 80%; Activity [22]: 88% |
| C=CC(=O)Nc1ccc(C(=O)Nc2ccc(Nc3ncc4c(n3)N(C)c3ccc(C)cc3C(=O)N4C)cc2)cc1 | 44 nM | 88% | 98% | 89% | 86% | 98% | 88% | 86% | 49% | 74% | 93% | 99% | 94% | 85% | 100% | 90% | 89% | 93% | 100% | 95% | Activity [21]: 97%; Activity [22]: 100% |
